In the library only some 1.8% were active in any assay of this set; here they are far more common.
LMPTP block: blocks human LMPTP phosphatase. P24666. 360,000 tested, 0.22% active. inhibition, % at 20 µM. recombinant LMPTP-A, OMFP fluorogenic substrate, fluorescence intensity;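 active = compounds that cut the enzyme signal by at least half of the control window in the single-dose screen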;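 note: plate controls were DMSO wells with enzyme plus substrate for no effect and substrate without enzyme for full effect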
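Buffer or medium: Bis-Tris pH 6.0, DTT, detergent; Assay system: LMPTP-A enzyme; Quantity: 0.625 nM enzyme; Detection: endpoint fluorescence intensity; Times: 50 min dark incubation at room temperature; Controls: substrate-only low control, DMSO enzyme-plus-substrate high control; Doses: single 20 µM dose; Read-out: percent inhibition versus substrate-only and uninhibited controls; Reagent: 400 µM OMFP.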
HKDC1 inh: blocks human hexokinase HKDC1 activity | Q2TB90 | recombinant HKDC1, G6PDH/diaphorase resazurin coupled fluorescence | inhibition, % at 20 µM | 340,000 tested, 0.16% active | AID 493160;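 active = inhibition above about 35% when tested at 20 µM, limit read from the data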;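 note: plate controls were DMSO wells with enzyme for no effect and DMSO wells lacking enzyme for full effect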
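Test system: Recombinant HKDC1 (HK5) hexokinase enzyme, produced in-house | Input: HKDC1 at 5 µg/mL | Buffer or medium: Tris pH 8.0 buffer with MgCl2, Tween-20, BSA, BME | Schedule: 90 min reaction incubation at room temperature, dark | Technique: Resazurin-to-resorufin fluorescence via G6PDH and diaphorase coupling, 525/613 nm | Controls: DMSO wells with and without enzyme mix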
Scp1 inh: Scp-1 (human) phosphatase inhibition; Q9GZU7; Recombinant Scp1, phosphopeptide, malachite green phosphate absorbance; inhibition, % at 20 µM; 340,000 tested, 0.88% active;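 active = inhibition above about 50% at 20 µM, limit read from the data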;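 note: plate controls were DMSO wells with enzyme for no effect and wells lacking enzyme for full effect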
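Material – SCP-1 phosphatase catalytic domain, residues 76-261 · Buffer or medium – Acidic Tris acetate buffer with magnesium and detergent · Also added – Phospho 17-mer peptide substrate · Compound – single 20 µM dose, 1% DMSO · Times – 45 min room-temperature reaction, 5 min colour, 30 min stabiliser · Technique – Phosphate-binding colour reagent, absorbance read at 630 nm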
STEP block: inhibitors of human striatal-enriched phosphatase STEP | inhibition, % at 20 µM | P54829 | recombinant STEP, OMFP fluorogenic substrate, fluorescence | 360,000 tested, 0.25% active;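 active = inhibition at 20 µM, scaled per plate between control wells, above about 37%, limit read from the data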;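 note: 0% = DMSO with enzyme and substrate and 100% = substrate only without enzyme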
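medium = Bis-Tris buffer pH 6.0, 2.5 mM DTT, 0.005% Tween 20 | test system = STEP (striatal-enriched tyrosine phosphatase) enzyme, cell-free | measure = normalized % inhibition | compound dosing = 20 µM, 1% DMSO | also added = 25 µM OMFP | schedule = reaction 20 min, ambient temperature | measured by = fluorescence read at 480 nm ex / 540 nm em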
SUMO1 PPI mod: modulators of human SUMO1-mediated protein-protein interactions | SUMO1 binding to a labelled peptide, TR-FRET, 1 h | inhibition, % at 20 µM | 360,000 tested, 0.33% active | AID 602429; in the data active = inhibition above about 37%
DNMT1 inh: inhibitors of human DNMT1; AID 588458; inhibition (reported as % activation of signal), % at 10 µM; DNMT1 molecular beacon, Hinp1I cleavage, fluorescence; 360,000 tested, 0.83% active; P26358; in the data active = inhibition above about 50%
Target sequence (P26358 504-1616 limits assumed): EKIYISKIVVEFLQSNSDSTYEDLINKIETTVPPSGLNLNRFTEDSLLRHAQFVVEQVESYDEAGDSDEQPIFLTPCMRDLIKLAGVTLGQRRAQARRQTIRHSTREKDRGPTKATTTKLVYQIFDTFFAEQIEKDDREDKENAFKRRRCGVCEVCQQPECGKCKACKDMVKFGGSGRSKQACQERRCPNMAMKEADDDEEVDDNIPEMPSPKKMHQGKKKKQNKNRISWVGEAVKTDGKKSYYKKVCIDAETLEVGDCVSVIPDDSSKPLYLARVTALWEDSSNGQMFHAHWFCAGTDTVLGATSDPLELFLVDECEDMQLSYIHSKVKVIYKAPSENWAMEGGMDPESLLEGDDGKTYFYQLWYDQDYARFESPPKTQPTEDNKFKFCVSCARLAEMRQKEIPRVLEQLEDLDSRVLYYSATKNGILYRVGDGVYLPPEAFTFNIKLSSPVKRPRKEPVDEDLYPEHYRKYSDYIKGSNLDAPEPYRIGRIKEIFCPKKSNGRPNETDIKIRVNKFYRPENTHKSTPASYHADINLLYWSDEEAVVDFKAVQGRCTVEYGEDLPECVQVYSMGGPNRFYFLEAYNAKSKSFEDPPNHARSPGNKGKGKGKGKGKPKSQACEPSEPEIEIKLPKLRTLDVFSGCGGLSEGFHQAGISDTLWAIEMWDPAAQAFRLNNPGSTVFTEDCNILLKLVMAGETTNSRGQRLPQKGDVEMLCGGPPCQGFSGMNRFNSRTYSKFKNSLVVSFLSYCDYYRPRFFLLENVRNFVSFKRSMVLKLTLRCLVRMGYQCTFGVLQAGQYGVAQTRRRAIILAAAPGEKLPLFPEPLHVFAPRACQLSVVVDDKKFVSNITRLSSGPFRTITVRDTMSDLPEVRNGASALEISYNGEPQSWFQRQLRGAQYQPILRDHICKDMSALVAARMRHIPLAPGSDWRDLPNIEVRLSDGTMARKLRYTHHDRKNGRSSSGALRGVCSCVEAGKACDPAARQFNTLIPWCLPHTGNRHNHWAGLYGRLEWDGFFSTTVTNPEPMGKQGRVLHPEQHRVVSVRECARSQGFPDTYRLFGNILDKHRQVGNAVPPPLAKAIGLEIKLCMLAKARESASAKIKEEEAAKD
Scp-1 conf: confirmation of human Scp-1 phosphatase inhibitors; AID 540281; shares compounds with Scp1 inh; inhibition, % at 20 µM; 2,500 tested, 61% active; recombinant SCP-1 catalytic domain, phosphate release, malachite green absorbance;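 note: plate controls were DMSO with enzyme for no effect and buffer wells lacking enzyme for full effect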
MG interference: counter-screen for Scp-1 inhibitors: colorimetric interference. shares compounds with Scp1 inh. Colorimetric interference counterscreen, malachite green absorbance 630 nm. apparent inhibition (interference), % at 20 µM. 2,500 tested, under 10 active. AID 540313;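 note: compounds added after enzyme reaction finished so only phosphate colour detection is probed; plate controls were DMSO wells with completed Scp-1 reaction for no effect and substrate wells lacking enzyme for full effect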
Scp-1 Tm shift: validation of human Scp-1 inhibitors by thermal shift binding; 1,500 tested, 25% active; shares compounds with Scp1 inh; thermal shift relative to vanadate control, % at 40 µM; Recombinant SCP1, Sypro Orange thermal shift Tm;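 active = substances whose mean melting-temperature shift, as a percentage of the reference inhibitor's shift, reaches about 5.3%, limit read from the data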;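 note: 0% = Tm of DMSO wells and 100% = Tm with sodium orthovanadate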
Beacon interf DR: counter-screen for DNMT1 inhibitors: spectral interference, dose response | shares compounds with DNMT1 inh | AID 602382 | 200 tested, under 10 active | IC50, µM | molecular beacon fluorescence; call rule not given here
DNMT1 inh conf: DNMT1 inhibition confirmation, single concentration; shares compounds with DNMT1 inh; inhibition, % at 10 µM; DNMT1 molecular beacon HinP1I cleavage, fluorescence; AID 602385; 2,300 tested, 8% active;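 active = average inhibition of at least 30% in the single-concentration confirmation test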
DNMT1 interf: beacon fluorescence artifact counter-screen; shares compounds with DNMT1 inh; DNMT1 molecular beacon spectral interference counterscreen, fluorescence 485/520; activation (fluorescence interference), % at 10 µM; 2,300 tested, 1% active; AID 602387;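 active = activation of at least 30% at 10 µM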;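 note: DNMT1 catalytic domain with a HinP1I cleavage step and a FAM/dabcyl DNA beacon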
Numbers without * were called inactive; . = not tested or not shown.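 Rule for the calls, unless noted: active = inhibition of at least 30% at 20 µM; inactive = the rest.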

SMILES	LMPTP block	HKDC1 inh	Scp1 inh	STEP block	SUMO1 PPI mod	DNMT1 inh	Scp-1 conf	MG interference	Scp-1 Tm shift	DNMT1 inh conf	DNMT1 interf	others
N#CCCCc1cn(-c2nc3ccccc3s2)nn1	-1	.	.	.	-2	.	.	.	.	.	.
O=C(NCC(c1ccco1)N1CCCC1)c1cccc(S(=O)(=O)N2CCc3ccccc32)c1 (centres undefined)	-1	.	.	-1	-2	-2	.	.	.	.	.
CN(C)S(=O)(=O)c1ccc(C(=O)Nc2ccc3nc(N4CCOCC4)sc3c2)cc1	1	4	-5	2	-3	-5	.	.	.	.	.
COCc1cc(C)n(CC(=O)N/N=C/c2ccc(-c3ccc(Cl)c(C(=O)O)c3)o2)c(=O)c1C#N	-1	-7	66*	3	15	58*	63*	-13	5	5	-2
O=C1CC(c2ccco2)CC(O)=C1C=Nc1cc(Cl)ccc1Cl (centres undefined)	2	-6	-4	2	0	37	.	.	.	.	.
Cn1c(SCC(=O)NCc2ccco2)nnc1-c1ccccc1	0	-3	-3	1	4	1	.	.	.	.	.
COc1ccc(/C=C/C(=O)NC(=S)NNC(=O)c2cccnc2)cc1	-2	-21	-1	2	-11	1	.	.	.	.	.
Cc1cccc(NC(=O)Cn2c(O)c(N=NC(=O)c3ccccc3O)c3ccccc32)c1	35	-10	88*	36	-8	88*	86*	-8	4	15	-3
COc1ccc(N=C2NC(=O)/C(=C\c3ccco3)S2)cc1	40	-3	89*	6	-10	70*	52*	-12	2	8	30
CCN(CC)C(=O)C1=C(C)N(CCCOC)C(=O)C(CC(=O)NCCN2CCOCC2)C1 (centres undefined)	-1	.	.	1	8	3	.	.	.	.	.
CSC1=N/C(=C\c2ccc(Br)o2)C(=O)S1	24	5	84*	23	14	101*	53*	-22	5	-2	0
COc1ccc(C(=O)NC2CCCc3c2cnn3-c2cccc(C)c2C)o1 (centres undefined)	0	4	-5	-1	0	1	.	.	.	.	.
Cc1cc(C)n2cc(CSc3nnnn3-c3ccccc3)nc2n1	-1	3	-6	-1	-1	-1	.	.	.	.	.
Cn1c(SCC(=O)NC(=O)NCc2ccco2)nnc1-c1ccccc1	46	13	92*	7	9	86*	62*	-17	-13	1	2
Cc1cc(/C=C(/C#N)c2nc3ccccc3[nH]2)c(C)n1-c1cc(C(=O)O)cc(C(=O)O)c1	3	1	59*	24	28	77*	53*	-8	4	8	-2
CCOC(=O)C1=C(C)Nc2ccccc2N/C1=N\S(=O)(=O)c1ccc(Cl)cc1	-1	0	-7	-3	5	1	.	.	.	.	.
O=C(N/N=C/c1ccc2c(c1)OCO2)c1cc(-c2ccco2)nc2ccccc12	12	3	67*	5	10	72*	46*	-15	5	5	1
CSCC(=O)N1CCc2ccc(NC(=O)c3ccccc3Cl)cc2C1	0	-3	-10	4	-1	-1	.	.	.	.	.
Cc1ccc(CN2C(=O)N/C(=C\c3cccn3-c3cccc(C(=O)O)c3)C2=O)cc1	4	14	64*	5	-10	91*	57*	-20	0	9	-2
CS(=O)(=O)Nc1ccc(-c2ccc(/C=C3\SC(N)=NC3=O)o2)cc1	0	6	-5	-2	-18	-2	.	.	.	.	.
O=C(NCc1ccco1)C1Cc2ccccc2CN1S(=O)(=O)c1ccccc1F (centres undefined)	2	13	70*	0	13	71*	77*	-5	7.5*	6	4
O=[N+]([O-])c1ccc(/C=N/Nc2nc3ccccc3o2)cc1	42	2	50*	34	6	56*	56*	-12	5	6	0
O=C(NCc1cccc(CNC(=O)C(=O)NCc2ccco2)c1)C(=O)NCc1ccco1	56*	22	91*	10	3	91*	65*	-8	-12	19	4
O=C(c1ccco1)N1N=C(c2cccs2)CC1c1cc([N+](=O)[O-])ccc1O (centres undefined)	4	0	-10	1	5	2	.	.	.	.	.
O=C(Nc1cccc([N+](=O)[O-])c1)c1cccc(C(=O)Nc2cccc([N+](=O)[O-])c2)c1	8	-6	74*	22	70*	86*	85*	-11	4	27	2
Cc1ccc(/C=c2/sc3nnc(-c4ccccc4Cl)n3c2=O)o1	1	-2	49	5	19	22	.	.	.	.	.
O=C(Nc1ccc(S(=O)(=O)Nc2nccs2)cc1)c1nn(-c2ccc(F)cc2)ccc1=O	56*	4	93*	7	5	59*	59*	-22	4	10	-4
CCCn1c(=O)c2sccc2n2c(CCCC(=O)NCc3ccco3)nnc12	2	2	69*	17	8	77*	54*	-9	-5	1	2
C=CCNC(=O)c1cc2cc(Cl)ccc2nc1N	2	.	.	.	-1	.	.	.	.	.	.
O=C(Nc1cccc(N2C(=O)C3CCCCC3C2=O)c1)c1ccccc1 (centres undefined)	0	-5	-5	-3	6	3	.	.	.	.	.

Assay outcomes as filed in PubChem BioAssay.
